Source: ChEMBL document CHEMBL3861961, “Effects of Functional Groups and Sugar Composition of Quercetin Derivatives on Their Radical Scavenging Properties” (J Nat Prod, 2016)
Active and inactive are the calls of the source. No cut-off for these calls is given here.

Columns and labels:
[1] = Antioxidant activity assessed as DPPH free radical scavenging activity by measuring remaining DPPH at 5 uM after 15 to 60 mins relative to trolox; assay type: functional
Outline: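 DPPH 74 μM final in H2O/MeOH (5/3), mixed vigorously with sample (0.1 mM stock in MeOH; 5 μM final) and left standing. Absorbance at 545 nm read at 15, 30 and 60 min. Wells without compound served as negative controls. At least three replicates per compound and control.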

[2] = Antioxidant activity assessed as DPPH free radical scavenging activity at 5 uM after 15 to 60 mins in presence of CuSO4.5H2O; assay type: functional
Outline: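 Samples (0.2 mM in MeOH) mixed 1:1 by volume with CuSO4·5H2O (0.4 mM in MeOH), held 1.5 h at room temperature. DPPH step: 74 μM DPPH final in H2O/MeOH (5/3), sample 5 μM final. Mixture left standing, then absorbance read at 545 nm after 15, 30 and 60 min. Wells without compound were negative controls. At least triplicate.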

[3] = Antioxidant activity assessed as DPPH free radical scavenging activity by measuring decrease in signal intensity at 0.015 mmol measured after 30 mins in presence of 3-Omethylquercetin by 13C-NMR spectroscopy

SMILES	Activity [1]	Activity [2]	Activity [3]
O=c1c(O[C@@H]2O[C@H](CO)[C@H](O)[C@H](O)[C@H]2O)c(-c2ccc(O)c(O)c2)oc2cc(O)cc(O)c12	< 70%	Active	–
O=c1c(O[C@@H]2O[C@H](CO)[C@@H](O)[C@H](O)[C@H]2O)c(-c2ccc(O)c(O)c2)oc2cc(O)cc(O)c12	< 70%	Active	–
COC(=O)c1cc(O)c(O)c(O)c1	–	–	Active
COc1ccc(-c2oc3cc(O)cc(O)c3c(=O)c2O)cc1O	–	Active	–
O=C(O[C@H]1[C@H](Oc2c(-c3ccc(O)c(O)c3)oc3cc(O)cc(O)c3c2=O)O[C@H](CO)[C@@H](O)[C@@H]1OC(=O)c1cc(O)c(O)c(O)c1)c1cc(O)c(O)c(O)c1	–	< 35%	–
O=C(OC[C@H]1O[C@@H](Oc2c(-c3ccc(O)c(O)c3)oc3cc(O)cc(O)c3c2=O)[C@H](O)[C@@H](O)[C@@H]1O)c1cc(O)c(O)c(O)c1	–	< 35%	–
COc1cc(-c2oc3cc(O)cc(O)c3c(=O)c2O[C@@H]2O[C@H](CO)[C@@H](O)[C@H](O)[C@H]2O)ccc1O	–	Active	–
COc1cc(O)cc2oc(-c3ccc(O)c(O)c3)c(O[C@@H]3O[C@H](CO)[C@@H](O)[C@H](O)[C@H]3O)c(=O)c12	< 70%	Active	–
O=C(O[C@H]1[C@H](Oc2c(-c3ccc(O)c(O)c3)oc3cc(O)cc(O)c3c2=O)O[C@H](CO)[C@@H](O)[C@@H]1O)c1cc(O)c(O)c(O)c1	–	< 35%	–
COc1cc(-c2oc3cc(O)cc(O)c3c(=O)c2O[C@@H]2O[C@H](CO)[C@H](O)[C@H](O)[C@H]2O)ccc1O	–	Active	–
O=C(O[C@H]1[C@H](O)[C@@H](O)[C@H](Oc2c(-c3ccc(O)c(O)c3)oc3cc(O)cc(O)c3c2=O)O[C@@H]1CO)c1cc(O)c(O)c(O)c1	–	< 35%	–
COc1c(-c2ccc(O)c(O)c2)oc2cc(O)cc(O)c2c1=O	< 70%	Active	–
COc1cc(O)cc2oc(-c3ccc(O)c(O)c3)c(O)c(=O)c12	< 70%	Active	–
COc1cc(-c2oc3cc(O)cc(O)c3c(=O)c2O)ccc1O	–	Active	–
O=C(O[C@@H]1[C@@H](O)[C@H](Oc2c(-c3ccc(O)c(O)c3)oc3cc(O)cc(O)c3c2=O)O[C@H](CO)[C@H]1O)c1cc(O)c(O)c(O)c1	–	< 35%	–
O=c1c(O)c(-c2ccc(O)c(O)c2)oc2cc(O)cc(O)c12	< 70%	Active	–
COc1cc(O)cc2oc(-c3ccc(O)c(O)c3)c(O[C@@H]3O[C@H](CO)[C@H](O)[C@H](O)[C@H]3O)c(=O)c12	< 70%	Active	–
